Measured values collected from several papers.
Each line is one published result; the experiments were not run side by side.
Target: Serine/threonine-protein kinase Nek2 (NEK2, Homo sapiens, UniProt P51955)

| Structure (SMILES) | test | conditions | measurement | result |
| --- | --- | --- | --- | --- |
| COc1ccc2c(c1)O[C@H](c1ccc(OC)c(OC)c1)C[C@@H]2NC(=O)C1(c2ccc3c(c2)OC(F)(F)O3)CC1 | cell-free assay, competition with immobilised ligand | 1 µM | remaining binding | 100% |
| Cn1c2c(c3ccc(Cl)c(Cl)c31)C(C#N)C1(CCOCC1)NC2=O (stereo not shown) | thermal stability, DSF | 10 µM | ΔTm | -0.2 °C |
| N#CCCc1ccc2c(c1)-c1[nH]c3ccc([N+](=O)[O-])cc3c1CC(=O)N2 | cell-free assay | 0.5 µM | remaining signal | 92.7% |
| O=C(Nc1cnn(-c2csc(C(=O)NC3COC3)c2)c1)Nc1c(F)cccc1Cl | enzyme activity, inhibitor | 5 µM | remaining activity | 96.2% |
| Cc1ccc(NC(=O)c2ccc(CN3CCN(C)CC3)cc2)cc1Nc1nc(-c2cccnc2)cs1 | cell-free assay | 0.5 µM | remaining signal | 96.7% |
| CC(C)(O)[C@H]1CC[C@H](Nc2ccc3ncc(-c4cccc(C(F)(F)F)c4)n3n2)CC1 | enzyme activity, inhibitor | 1 µM | remaining activity | 100% |
| CNC(=O)c1ccc(Nc2ncc(C(F)(F)F)c(NCc3nccnc3N(C)S(C)(=O)=O)n2)cc1 | cell-free assay, competition with immobilised ligand | 0.1 µM | remaining binding | 75% |
| FC(F)c1nc2ccccc2n1-c1nc(N2CCOCC2)nc(N2CCOCC2)n1 | enzyme activity, inhibitor | 10 µM | remaining activity | 106% |
| CN(c1ccnc(CNc2nc(Nc3ccc4c(c3)CC(=O)N4)ncc2C(F)(F)F)n1)S(C)(=O)=O | cell-free assay, competition with immobilised ligand | 1 µM | remaining binding | 83% |
| CC(C)(C)c1nc(-c2cccc(NS(=O)(=O)c3c(F)cccc3F)c2F)c(-c2ccnc(N)n2)s1 | enzyme activity, inhibitor, radiometric | 1 µM | remaining activity | 83% |
| CCCS(=O)(=O)Nc1ccc(F)c(C(=O)c2c[nH]c3ncc(-c4ccc(Cl)cc4)cc23)c1F | enzyme activity, inhibitor | 1 µM | inhibition | < 20% |
| CCN(CC)CCNC(=O)c1c(C)[nH]c(/C=C2\C(=O)Nc3ccc(F)cc32)c1C | enzyme activity, inhibitor | 10 µM | inhibition | 28% |
| CCCOc1ccc(OC)c(F)c1C(=O)c1ccc(C(=O)N[C@@H]2CNC[C@H]2NC(=O)c2ccc3[nH]ncc3c2)cc1 | enzyme activity, inhibitor | 10 µM | remaining activity | 66% |
| Cn1c2c(Cl)c(Cl)ccc2c2cn[nH]c(=O)c21 | thermal stability, DSF | 10 µM | ΔTm | -0.6 °C |
| CSc1nc(C)c(-c2ccnc(Nc3ccc(N4CCOCC4)cc3)c2)[nH]1 | enzyme activity, inhibitor | 10 µM | inhibition | 20% |
| FC(F)(F)Oc1cccc(-c2cnc3ccc(-c4ccncc4)nn23)c1 | enzyme activity, inhibitor, radiometric | 1 µM | activity vs control | 91% |
| Cc1cnc(NC2CCOCC2)nc1-n1cnc(C(=O)NC(CN)c2cc(F)cc(Cl)c2)c1 (stereo not shown) | enzyme activity, inhibitor, radiometric | 1 µM | remaining activity | 36% |
| O=C(NS(=O)(=O)c1ccc(NCC2CCOCC2)c([N+](=O)[O-])c1)c1ccc(N2CCN(Cc3ccc(C(F)(F)F)cc3-c3ccc(Cl)cc3)CC2)cc1Oc1cnc2[nH]ccc2c1 | cell-free assay, competition with immobilised ligand | 1 µM | remaining binding | 100% |
| C=CC(=O)Nc1cc(Nc2nccc(Nc3cc(Cl)c(F)cc3C(C)(C)O)n2)c(OC)cc1N1CC[C@@H](N(C)C)C1 | enzyme activity, inhibitor | 1 µM | inhibition | 5% |

| Structure (SMILES) | test | conditions | measurement | result |
| --- | --- | --- | --- | --- |
| CN(C(=O)c1ccccc1)c1cc(N(C)c2ccc3c(c2)CCc2ccc(C(=O)NCCN4CCOCC4)cc2C3=O)ccc1F | cell-free assay, competition with immobilised ligand | 1 µM | remaining binding | 96% |
| Nc1ncnc2occ(-c3ccc(NC(=O)Nc4cc(C(F)(F)F)ccc4F)cc3)c12 | cell-free assay, inhibitor | 20 µM | remaining signal | 2.1% |
| CC(C)(C)C(=O)c1sc(NC2CCCCC2)nc1N | enzyme activity, inhibitor | 10 µM | remaining activity | 93% |
| CN(C)C1CCN(CC#Cc2nn(C3CCCC3)c3nc(NCc4ccccc4)ncc23)C1 (stereo not shown) | enzyme activity, inhibitor, FRET | 10 µM | inhibition | 15% |
| CN(C)CC#Cc1ccc(OCCCc2sc(N3CCc4cccc(C(=O)Nc5nc6ccccc6s5)c4C3)nc2C(=O)O)c(F)c1 | cell-free assay, competition with immobilised ligand | 1 µM | remaining binding | 92% |
| O=C1NC(=O)c2cc(Nc3ccc(F)cc3)c(Nc3ccc(F)cc3)cc21 | cell-free assay | 0.5 µM | remaining signal | 96.3% |
| CS(=O)(=O)NCC[C@H](NC(=O)c1cncc2c1cnn2-c1ccc(F)cc1)c1ccnc(S(C)(=O)=O)c1 | cell-free assay, competition with immobilised ligand | 1 µM | remaining binding | 97% |
| CNC(=O)c1cc(Oc2ccc(NC(=O)Nc3ccc(Cl)c(C(F)(F)F)c3)cc2)ccn1 | enzyme activity, inhibitor | 0.3 µM | inhibition | -1% |
| COc1cc2ncnc(Nc3ccc(Oc4ccccc4)cc3C)c2cc1OC | enzyme activity, inhibitor | 1 µM | inhibition | 1% |
| CNCc1ccc(-c2cc(-c3nc(-c4ccc(S(=O)(=O)C(C)C)cc4)cnc3N)on2)cc1 | enzyme activity, inhibitor | 0.4 µM | inhibition | 0% |
| CC1(C)NC(=O)c2[nH]c3c(Cl)c(Cl)ccc3c2C1C#N (stereo not shown) | thermal stability, DSF | 10 µM | ΔTm | -0.8 °C |
| CN1CC(Oc2cnc(C#N)cc2-c2ccn3nc(NC(=O)C4CC4)cc3c2)C1 | enzyme activity, inhibitor | 1 µM | inhibition | 5% |
| Cn1c2c(c3ccc(Cl)c(Cl)c31)C(C#N)C1(CCCC1)NC2=O (stereo not shown) | thermal stability, DSF | 10 µM | ΔTm | 0.3 °C |
| CCC(=N\O)/C(C)=C/c1ccc(F)cc1 | cell-free assay, competition with immobilised ligand | 1 µM | remaining binding | 100% |
| Cc1ccc(C(=O)Nc2ccc(CN3CCN(C)CC3)c(C(F)(F)F)c2)cc1C#Cc1cnc2cccnn12 | enzyme activity, inhibitor | 23.5 nM | remaining activity | 92% |
| COc1cc(Nc2cnc(C#N)c(O[C@H](C)CN(C)C)n2)ncc1-c1cnn(C)c1 | enzyme activity, inhibitor, radiometric | 1 µM | remaining activity | 58% |
| Cc1ccc(Nc2nccc(N(C)c3ccc4c(C)n(C)nc4c3)n2)cc1S(N)(=O)=O | enzyme activity, inhibitor | 10 µM | inhibition | 91% |
| CC/C(=N\NC(=O)NCc1cccc(O)c1)c1ccc(O)c(C)c1O | enzyme activity, inhibitor | 0.1 µM | inhibition | -2.4% |
